Screens as filed in PubChem BioAssay.
This is a sample that favours compounds with a hit; in the whole collection about 3.1% have one here.
UBC13 inh: UBC13 polyubiquitin chain formation inhibitors, primary screen, biochemical, TR-FRET, uHTS. inhibition, % at 20 µM. 330,000 tested, 0.47% active. AID 485273, 2010; in the data active means inhibition above about 45%, passing the limit was not always enough
SENP8 block-1: human SENP8 protease inhibitors, primary screen, biochemical, fluorescence, Nedd8 protein substrate, uHTS. Sentrin-specific protease 8 (Homo sapiens), Q96LD8. AID 602440, 2012. recombinant SENP8. inhibition, % at 20 µM. 360,000 tested, 0.64% active; in the data active means inhibition mostly above about 40%, no sharp cut-off; inactive means mostly below about 27%
Target sequence (Q96LD8 whole entry, looked up): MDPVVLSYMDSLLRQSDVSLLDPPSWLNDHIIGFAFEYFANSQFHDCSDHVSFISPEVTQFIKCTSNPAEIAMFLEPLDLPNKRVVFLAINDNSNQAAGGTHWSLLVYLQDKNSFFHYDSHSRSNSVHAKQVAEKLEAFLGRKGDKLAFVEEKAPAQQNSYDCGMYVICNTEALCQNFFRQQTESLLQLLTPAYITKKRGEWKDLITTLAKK
SENP7 inh: SENP7 protease inhibitors, primary screen, biochemical, luminescence, uHTS. 330,000 tested, 1.5% active. inhibition, % at 5 µM. Sentrin-specific protease 7 (Homo sapiens), Q9BQF6. recombinant SENP7, Z-RLRGG-aminoluciferin luminescence, 40 min;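 active means inhibition above about 50% at the single test dose, limit read from the data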;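 further: plate controls were DMSO with enzyme for no effect and no enzyme buffer wells for full effect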
Target sequence (Q9BQF6 706-1050 limits assumed): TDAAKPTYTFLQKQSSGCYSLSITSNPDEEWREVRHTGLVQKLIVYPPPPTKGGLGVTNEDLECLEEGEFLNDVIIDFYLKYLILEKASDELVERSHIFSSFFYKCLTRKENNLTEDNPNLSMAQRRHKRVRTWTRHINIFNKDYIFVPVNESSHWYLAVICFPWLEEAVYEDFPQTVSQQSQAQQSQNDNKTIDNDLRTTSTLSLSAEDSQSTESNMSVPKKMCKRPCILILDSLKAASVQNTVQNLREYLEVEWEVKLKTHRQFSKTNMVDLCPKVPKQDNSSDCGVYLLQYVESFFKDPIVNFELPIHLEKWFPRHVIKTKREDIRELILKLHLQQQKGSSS
SENP8 block-2: SENP8 protease inhibitors, primary screen, biochemical, luminescence; inhibition, % at 10 µM; purified SENP8, Z-RLRGG-aminoluciferin cleavage; 330,000 tested, 1.2% active; in the data active means inhibition above about 50%
Apaf1 inhib: inhibitors of human Apaf-1 apoptosome, primary screen, biochemical, DEVD-Rh110 fluorescence, uHTS | Apoptotic protease-activating factor 1 (Homo sapiens), O14727 | AID 489030, 2010 | inhibition, % at 20 µM | 330,000 tested, 0.71% active | reconstituted apoptosome caspase-3 activity; active means inhibition of at least 40% at 20 µM;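 further: plate controls were DMSO wells for no effect and DEVD-CHO caspase inhibitor wells for full effect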
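Material: reconstituted apoptosome with Apaf-1, cytochrome c, caspase-9, procaspase-3, dATP; medium: pH 7.5 Hepes buffer with CHAPS, BSA, DTT; also added: cytochrome c and DEVD-Rh110 substrate; timing: 30 min plus 50 min, RT; signal: Rh110 fluorescence intensity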
SENP6 inh: SENP6 protease inhibitors, primary screen, biochemical, luminescence, uHTS | Sentrin-specific protease 6 (Homo sapiens), Q9GZR1 | Recombinant SENP6 catalytic domain, aminoluciferin luminescence | inhibition, % at 10 µM | 330,000 tested, 1.8% active | AID 2599, 2010;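 active means inhibition above about 50% at the single tested dose, limit read from the data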;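 further: plate controls were DMSO wells with enzyme for no effect and DMSO wells lacking enzyme for full effect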
Apaf-1 inh conf2: Apaf-1 inhibitors, single-dose retest, confirmation, biochemical, fluorescence, DEVD-Rh110, 20 µM. shares compounds with Apaf1 inhib. reconstituted apoptosome, caspase-3 DEVD-Rh110 fluorescence. inhibition, % at 20 µM. 1,800 tested, 25% active;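 active means mean inhibition of at least 40% at 20 µM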;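 further: plate controls were DMSO wells for no effect and DEVD-CHO caspase inhibitor control wells for full effect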
Rh110 quench: Rh110 fluorescence interference by putative Apaf-1 inhibitors, confirmation, artefact control for Apaf-1 inhibitor project, biochemical, 20 µM; AID 504615, 2011; shares compounds with Apaf1 inhib; activation (fluorescence interference), % at 20 µM; quenched caspase reaction; 1,800 tested, under 10 active;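 active means signal rise of 40% or more at 20 µM, treated as a fluorescence artifact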
Fluor interf inh: fluorescence interference of Apaf-1 inhibitor hits, dose response, artefact control for Apaf-1 inhibitor project | shares compounds with Apaf1 inhib | fluorescence interference counterscreen, Apaf-1 assay format | IC50, µM | 460 tested, under 10 active | AID 588538, 2011; call rule not given here
Numbers without * were called inactive; i = inactive; . = no result shown.

SMILES | UBC13 inh | SENP8 block-1 | SENP7 inh | SENP8 block-2 | Apaf1 inhib | SENP6 inh | Apaf-1 inh conf2 | Rh110 quench | others
Clc1cccc(CSc2nnc(-c3ccccn3)n2Cc2ccco2)c1 | -12 | -2 | 3 | 8 | 42* | -10 | 14 | 1
COc1cccc(/C=C2/CCC(CN(C)C)C2=O)c1 (stereo not drawn) | . | 16 | . | . | . | . | . | .
Cc1cc(Cl)ccc1NC(=O)c1ccc2c(c1)OCO2 | 0 | 19 | -5 | -10 | -3 | -8 | . | .
Cn1c(CCN2CCCCC2)nc2cc(NC(=O)COc3ccccc3)ccc21 | 6 | 1 | 0 | 1 | 53* | 12 | 16 | 1
O=C(Cc1cccc2ccccc12)NN1C(=O)CSC1=S | -4 | 7 | -7 | -11 | 10 | 6 | . | .
CC(C)(C)c1ccc(S(=O)(=O)NC(=O)C2(C)CCN2C(=O)c2cccc3ccccc23)cc1 (stereo not drawn) | . | 7 | . | . | . | . | . | .
CC(=NNC(=S)N1CCN(c2ccccn2)CC1)c1nccs1 | . | -6 | . | . | . | . | . | .
COc1ccc(CC(=O)N(C)CC(=O)Nc2c(C)cccc2C)cc1S(=O)(=O)N1CCOCC1 | 40 | -2 | 6 | 1 | 60* | -7 | 39 | 5
CC1(C)N([O-])c2cc([N+](=O)[O-])ccc2[N+]1=O | -64 | . | 13 | 11 | 66* | 11 | 70* | 3 | Fluor interf inh=>100
O=C(/C=C/c1ccc(-c2ccccc2[N+](=O)[O-])o1)c1ccco1 | -32 | -43 | 1 | 8 | 43* | 18 | 19 | -2
CC(C)CC1C(=O)N(Cc2cn(CCC3OCCCO3)nn2)CCS(=O)(=O)N1Cc1ccc(-c2ccc(Cl)c(Cl)c2)cc1 (stereo not drawn) | . | 5 | . | . | . | . | . | .
CN1CCN(CCc2nc3cc(NC(=O)COc4ccccc4)ccc3n2C)CC1 | 9 | 10 | 4 | -2 | 57* | 4 | 21 | 3
O=C(NCCCn1ccnc1)c1noc2c1CCc1ccccc1-2 | -2 | 8 | 10 | 12 | 47* | 26 | 40 | 2
O=C(N/N=C\C=C\c1ccc([N+](=O)[O-])o1)c1cccs1 | -25 | 23 | -9 | -4 | 49* | -3 | 8 | 6
O=C(Nc1ccccc1)Nc1ccc(O)c2ccccc12 | -9 | . | 5 | 9 | 44* | 35 | 28 | 2
CCN1CCN(CCc2nc3cc(NC(=O)COc4ccccc4)ccc3n2C)CC1 | 8 | 6 | 3 | -5 | 51* | -6 | 26 | 4
CC(C)C(=O)N1CCN(c2ccccc2NC(=O)c2ccc(Br)o2)CC1 | -1 | 3 | 0 | 10 | 7 | 9 | . | .
COC(=O)[C@]12CCCCC=C1N(Cc1ccc(Cl)cc1Cl)C(=O)[C@H](CC(=O)NCCC(C)C)C2 | . | 12 | . | . | . | . | . | .
c1cc2c3c(cccc3c1)C(N1CCCCCC1)=N2 | -4 | -77 | 8 | 3 | 11 | 4 | . | .
O=[N+]([O-])c1ccc(N/N=C/c2ccc(O)c(O)c2O)c(S(=O)(=O)N2CCOCC2)c1 | -106 | 90* | 16 | 15 | 63* | 38 | 43* | 9 | Fluor interf inh=>100
CC(C)OCCCNC(=O)c1ccc(CN2CCc3ccccc3C2)cc1 | -5 | 7 | 0 | -9 | 5 | -17 | . | .
CC(=O)c1ccc(OCCCC(=O)N2CCN(S(=O)(=O)c3ccc(C)cc3C)CC2)cc1 | 28 | 12 | 10 | -2 | 40* | -3 | 32 | 0
O=C(COC(=O)c1ccc([N+](=O)[O-])o1)NCc1ccccc1 | -26 | -11 | 6 | -2 | 17 | 3 | . | .
Cc1cccc(C)c1Nc1nc2ccccc2o1 | 1 | 20 | -7 | 4 | 3 | -10 | . | .
CCC/C=C/c1ccc(CN2C(C)C(=O)N(Cc3cn(CCC4OCCO4)nn3)CCS2(=O)=O)cc1 (stereo not drawn) | . | 8 | . | . | . | . | . | .
SMILES | UBC13 inh | SENP8 block-1 | SENP7 inh | SENP8 block-2 | Apaf1 inhib | SENP6 inh | Apaf-1 inh conf2 | Rh110 quench | others
COc1ccc(CCN(C)C(=O)C2CCN(Cc3ccc(C)cc3)CC2)cc1OC | 4 | 20 | 4 | -3 | 2 | -32 | . | .
CCOC(=O)C1(C)CCCN1C(=O)c1sccc1C (stereo not drawn) | . | 11 | . | . | . | . | . | .
CCCCOc1cccc2c(=O)n(CC(=O)Nc3ccc4c(c3)OCCO4)ccc12 | . | -70 | . | . | . | . | . | .
Cc1ccc(C(=O)N2CCCN(c3nc4cc5c(cc4cc3C#N)OCO5)CC2)cc1 | -26 | -304 | 3 | 5 | 67* | 10 | 23 | -2
Cc1ccc(-c2nn3c(C)nnc3c3ccccc23)cc1S(=O)(=O)NCc1ccccc1 | 7 | -36 | 0 | 0 | 48* | -15 | 72* | 7 | Fluor interf inh=>100
Cc1ccc(-n2c(SCC(=O)Nc3cc(C)on3)nc3c([nH]c4ccccc43)c2=O)cc1 | -4 | -7 | -5 | 5 | 54* | 10 | 14 | -5
CCOC(=O)c1c(C)[nH]c(/C(C)=N/O)c1C | 4 | 9 | -2 | -10 | -5 | -11 | . | .
Cc1cc2nc3ccc(N(C)C)cc3nc2cc1N | -43 | 81* | 16 | 50 | 90* | 51* | 63* | 5 | Fluor interf inh=>100
O=C(O)c1cccc(NC2=C(n3nnc4ccccc43)C(=O)c3ccccc3C2=O)c1 | -42 | 69* | 24 | 38 | 58* | -8 | 64* | 7 | Fluor interf inh=>100
CC(C)C[C@@H](CN1CCC[C@@H]1CN1C(=S)NC[C@@H]1Cc1ccc(O)cc1)N1C[C@H](Cc2ccc(O)cc2)N(CC2CCCCC2)C1=S | . | 11 | . | . | . | . | . | .
COc1ccc(CN2CC(C(=O)NCc3cccc(OC)c3)CC2=O)cc1 (stereo not drawn) | 5 | 29 | -1 | -13 | 67* | -8 | 11 | 4
